We go through 9 compounds from ChEMBL document CHEMBL4049392, “New azole derivatives showing antimicrobial effects and their mechanism of antifungal activity by molecular modeling studies” (Eur J Med Chem, 2017).

SMILES strings stand for the structures. Where only a bound is given, the exact number is not on record here.

For one series, the system named is Staphylococcus aureus. Description: Antibacterial activity against Staphylococcus aureus ATCC 29213 after 18 to 24 hrs by broth microdilution method. In kind it is functional. In outline:
(§1)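 CLSI broth microdilution in Mueller Hinton broth, with inoculum from 24 h Mueller Hinton agar subcultures, final about 5 10^5 cfu/mL. Compounds were dissolved in DMSO and tested as twofold dilutions in wells. Plates were incubated at 35 °C for 18–24 h. MIC was read as the lowest concentration completely inhibiting visible growth. Ciprofloxacin was the reference.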
Background: Broth dilution looks for growth in wells or tubes with falling amounts of substance.

For another series, the system named is Enterococcus faecalis. Description: Antibacterial activity against Enterococcus faecalis ATCC 29212 after 18 to 24 hrs by broth microdilution method. In kind it is functional. In outline: as §1
The next series relates to Escherichia coli. Description: Antibacterial activity against Escherichia coli ATCC 25922 after 18 to 24 hrs by broth microdilution method. It is filed as functional. In outline:
as §1

Series [1] relates to Candida albicans. Briefly: Antibiofilm activity against Candida albicans SC5314 after 24 hrs by turbidity assay. It is filed as functional. In outline: (§2)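 Biofilms were grown on Calgary device pegs from a 10^6 cfu/mL inoculum for 24 h at 37 °C. Pegs were rinsed in saline, then challenged with twofold dilutions for 24 h at 35 °C. Biofilm was recovered by 5 min sonication into RPMI 1640 with 2% glucose and incubated overnight. OD was read at 550 nm plus visual turbidity. MBEC was the lowest concentration preventing regrowth. MBIC was the minimum concentration preventing initial biofilm formation, judged by visual turbidity.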

Series [2] in a line: Cytotoxicity against human U937 cells assessed as cell viability at 10 to 100 ug/ml after 48 hrs by MTT assay relative to control. It is filed as cell-based, U-937. Conditions: read-out: Activity. In outline: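 U937 human monocytic cells, 4 10^3 per well in RPMI-1640 with 10% FBS, L-glutamine, penicillin and streptomycin, at 37 °C and 5% CO2. Compounds in DMSO were added at five final concentrations for 48 h, in triplicate. MTT was added for 4 h, formazan was dissolved overnight in SDS/23% DMF, and OD was read at 570 nm. Results are % reduction in viable cells versus control.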
(Tetrazolium dyes change colour on reduction, which living cells bring about.)

In series [3] the test system is Candida albicans. Description: Anti-fungal activity against Candida albicans ATCC 90028 after 48 hrs by broth microdilution method. In kind it is functional. Conditions: ATCC 90028, 48 h. Put shortly: (§3)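 CLSI broth microdilution in RPMI 1640 (with glutamine, without bicarbonate) buffered to pH 7.0 with MOPS. Inoculum was prepared from 24 h Sabouraud dextrose agar subcultures, final 0.5 to 2.5 10^3 cfu/mL. Twofold dilutions were made from DMSO stocks. Incubated 35 °C for 48 h. MIC was the lowest concentration with no visible growth; for the fluconazole reference, MIC was taken at about 80% growth inhibition versus control.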

For another series, the system named is Candida parapsilosis. Briefly: Anti-fungal activity against Candida parapsilosis ATCC 90018 after 48 hrs by broth microdilution method. In kind it is functional. Conditions: Lodderomyces parapsilosis, ATCC 90018, 48 h. Put shortly: as §3
In the next series the test system is Nakaseomyces glabratus. Briefly: Anti-fungal activity against drug-resistant Candida glabrata after 48 hrs by broth microdilution method. In kind it is functional. Put shortly:
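Clinical resistant C. glabrata isolate, stored frozen in glycerol and subcultured twice on Sabouraud dextrose agar. CLSI broth microdilution in RPMI 1640 (glutamine, no bicarbonate) buffered to pH 7.0 with MOPS. Inoculum from 24 h subcultures, final 0.5 to 2.5 x10^3 cfu/mL. DMSO-dissolved compounds in twofold dilutions, 35 C for 48 h. MIC is the lowest concentration giving complete visual growth inhibition; fluconazole reference read at about 80% inhibition.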

The test system of the next series is Pseudomonas aeruginosa. Briefly: Antibacterial activity against Pseudomonas aeruginosa ATCC 27853 after 18 to 24 hrs by broth microdilution method. In kind it is functional. Put shortly:
as §1

Series [4] concerns Candida albicans. Description: Antibiofilm activity against Candida albicans SC5314 after 24 hrs by spectrophotometric method. In kind it is functional. Put shortly: as §2
For a further series, the system named is Pichia kudriavzevii. Description: Anti-fungal activity against Candida krusei ATCC 6258 after 48 hrs by broth microdilution method. The settings on record: ATCC 6258, 48 h. It is filed as functional. In outline: as §3

On to `Cl.O=C(OC(Cn1ccnc1)c1ccc(Cl)cc1)c1ccc(-c2ccccc2)cc1` (configuration not stated), for which the MIC with Staphylococcus aureus was 512 µg/mL; with Enterococcus faecalis it was 256 µg/mL; in the series with Escherichia coli, 512 µg/mL; with Candida albicans [3], 0.25 µg/mL; against Candida parapsilosis, 0.25 µg/mL; with Nakaseomyces glabratus, 4 µg/mL. In addition, the MIC in the series with Pseudomonas aeruginosa worked out at 256 µg/mL; in the series on Pichia kudriavzevii, 4 µg/mL. For the same compound, the MBIC in the series with Candida albicans [1] amounted to 4 µg/mL. Moreover, the viability at 48 h in series [2] was 70 to 80%. In the series with Candida albicans [4], this compound displayed an MBEC of 512 µg/mL.
In the case of `CCCCC(=O)OC(Cn1ccnc1)c1ccc(Cl)cc1.Cl` (configuration not stated), the MIC in the series on Staphylococcus aureus amounted to 32 µg/mL; against Enterococcus faecalis, 128 µg/mL; against Escherichia coli, 512 µg/mL; against Candida albicans [3], 0.5 µg/mL; against Candida parapsilosis it was 0.5 µg/mL; with Nakaseomyces glabratus, 0.25 µg/mL. Also, the MIC against Pseudomonas aeruginosa is 256 µg/mL; against Pichia kudriavzevii, 8 µg/mL. Further, the MBIC in the series with Candida albicans [1] amounted to 8 µg/mL. Moreover, the viability at 48 h in series [2] fell in the range of 70 to 80%. Further, the MBEC in the series with Candida albicans [4] was 1024 µg/mL.
`Cl.O=C(OC(Cn1ccnc1)c1ccccc1)c1ccc(-c2ccccc2)cc1` (configuration not stated): the MIC against Staphylococcus aureus amounted to 512 µg/mL; with Enterococcus faecalis it was 128 µg/mL; in the series on Escherichia coli it was 512 µg/mL; in the series with Candida albicans [3] it was 0.125 µg/mL; in the series with Candida parapsilosis, 0.125 µg/mL; in the series on Nakaseomyces glabratus, 2 µg/mL. The values for the MIC against Pseudomonas aeruginosa and in the series on Pichia kudriavzevii were 256 µg/mL and 8 µg/mL, respectively. In the series with Candida albicans [1], this compound had an MBIC of 8 µg/mL. Moreover, in series [2], the viability at 48 h was 70 to 80%. Also, the MBEC in the series with Candida albicans [4] came out at 1024 µg/mL.
For `CCC(=O)OC(Cn1ccnc1)c1ccc(Cl)cc1.Cl` (configuration not stated), the MIC was 256 µg/mL against Staphylococcus aureus; 256 µg/mL against Enterococcus faecalis; 512 µg/mL with Escherichia coli; 4 µg/mL against Candida albicans [3]; 4 µg/mL against Candida parapsilosis; 32 µg/mL in the series with Nakaseomyces glabratus. Moreover, the values for the MIC against Pseudomonas aeruginosa and against Pichia kudriavzevii were 256 µg/mL and 32 µg/mL, respectively. Moreover, in series [2], the viability at 48 h fell in the range of 70 to 80%.
Take `Cl.O=C(/C=C/c1ccccc1)OC(Cn1ccnc1)c1ccccc1` (configuration not stated): the MIC against Staphylococcus aureus came to 8 µg/mL; in the series on Enterococcus faecalis, 64 µg/mL; in the series with Escherichia coli it was 512 µg/mL; with Candida albicans [3], 1 µg/mL; with Candida parapsilosis, 1 µg/mL; in the series with Nakaseomyces glabratus, 8 µg/mL. Also, the MIC with Pseudomonas aeruginosa is 256 µg/mL; against Pichia kudriavzevii, 16 µg/mL. The compound further yielded an MBIC in the series with Candida albicans [1] of 8 µg/mL. Further, the viability at 48 h in series [2] lay in the range of 70 to 80%. This compound also gave an MBEC in the series with Candida albicans [4] of 1024 µg/mL.
For the compound `CC(C)CC(=O)OC(Cn1ccnc1)c1ccc(Cl)cc1.Cl` (configuration not stated), the MIC in the series with Staphylococcus aureus was 32 µg/mL; in the series on Enterococcus faecalis it was 128 µg/mL; in the series with Escherichia coli, 512 µg/mL; with Candida albicans [3], 0.25 µg/mL; in the series with Candida parapsilosis, 0.25 µg/mL; in the series with Nakaseomyces glabratus, 1 µg/mL. Further, the MIC in the series on Pseudomonas aeruginosa came to 256 µg/mL; against Pichia kudriavzevii, 4 µg/mL. The compound further showed an MBIC in the series on Candida albicans [1] of 8 µg/mL. Also, the viability at 48 h in [2] lay within 70 to 80%. In the series on Candida albicans [4], this compound showed an MBEC of 1024 µg/mL.
In the case of `C/C=C/C=C/C(=O)OC(Cn1ccnc1)c1ccc(Cl)cc1.Cl` (configuration not stated), the MIC worked out at 16 µg/mL in the series on Staphylococcus aureus; 128 µg/mL in the series with Enterococcus faecalis; 512 µg/mL against Escherichia coli; 0.5 µg/mL against Candida albicans [3]; 1 µg/mL against Candida parapsilosis; 4 µg/mL in the series with Nakaseomyces glabratus. For the same compound, the MIC with Pseudomonas aeruginosa worked out at 256 µg/mL; in the series on Pichia kudriavzevii, 8 µg/mL. Further, the MBIC in the series with Candida albicans [1] is 8 µg/mL. In addition, the viability at 48 h in series [2] was 70 to 80%. Moreover, the MBEC in the series with Candida albicans [4] is 1024 µg/mL.
Take `CCCC(=O)OC(Cn1ccnc1)c1ccc(Cl)cc1.Cl` (configuration not stated): the MIC in the series on Staphylococcus aureus amounted to 64 µg/mL; in the series with Enterococcus faecalis it was 256 µg/mL; in the series on Escherichia coli it was 512 µg/mL; in the series with Candida albicans [3], 0.5 µg/mL; in the series with Candida parapsilosis, 1 µg/mL; in the series on Nakaseomyces glabratus, 16 µg/mL. For the same compound, the values for the MIC in the series with Pseudomonas aeruginosa and with Pichia kudriavzevii were 256 µg/mL and 4 µg/mL, respectively. This compound also returned an MBIC with Candida albicans [1] of over 32 µg/mL. In addition, the viability at 48 h in series [2] lay within 70 to 80%. The compound further returned an MBEC in the series with Candida albicans [4] of 1024 µg/mL.
On to `Cl.O=C(OC(Cn1ccnc1)c1ccc(Cl)cc1)C1CCCCC1` (configuration not stated), for which the MIC against Staphylococcus aureus was 256 µg/mL; in the series on Enterococcus faecalis, 512 µg/mL; against Escherichia coli it was 256 µg/mL; against Candida albicans [3], 1 µg/mL; in the series with Candida parapsilosis it was 1 µg/mL; in the series with Nakaseomyces glabratus, 0.5 µg/mL. Also, the results for the MIC with Pseudomonas aeruginosa and against Pichia kudriavzevii were 1020 µg/mL and 8 µg/mL, respectively. For the same compound, in the series with Candida albicans [1], the MBIC was 8 µg/mL. In series [2], the viability at 48 h was 70 to 80%. In the series on Candida albicans [4], this compound returned an MBEC of 512 µg/mL.

Usually MIC stands for the lowest concentration found to suppress growth. The low end stands for greater potency, the high end for weaker potency.
